Laboratory results from ChEMBL document CHEMBL1139240, “Synthesis, cytotoxic activity, DNA topoisomerase-II inhibition, molecular modeling and structure-activity relationship of 9-anilinothiazolo[5,4-b]quinoline derivatives” (Bioorg Med Chem, 2009).

How the values were obtained:
HeLa = assay: Cytotoxicity against human HeLa cells after 72 hrs by MTT assay; format: functional, cell-based
Method in brief: (§1)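 Cells seeded at 4.5 to 5.0 × 10^4 cells/mL/well in 24-well plates, exposed to compounds in DMSO for 72 h. MTT in PBS pH 7.2 added, formazan dissolved in DMSO, absorbance read at 540 nm. % growth inhibition = (1 − treated/untreated absorbance) × 100. Three independent experiments in quadruplicate.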

SW480 = assay: Cytotoxicity against human SW480 cells after 72 hrs by MTT assay; format: functional, cell-based; conditions: SW480, 72 h; method in brief: as §1
SW-620 = assay: Cytotoxicity against human SW620 cells after 72 hrs by MTT assay; format: functional, cell-based; conditions: SW-620, 72 h; method in brief: as §1
K562 = assay: Cytotoxicity against human K562 cells after 72 hrs by MTT assay; format: functional, cell-based; conditions: K562, 72 h; method in brief: as §1
[1] = target: DNA topoisomerase 2-alpha (Homo sapiens, UniProt P11388); assay: Inhibition of human DNA topoisomerase 2-mediated Crithidia fasciculata kDNA decatenation using ethidium bromide staining by agarose gel electrophoresis
Chain of DNA topoisomerase 2-alpha (P11388 whole entry): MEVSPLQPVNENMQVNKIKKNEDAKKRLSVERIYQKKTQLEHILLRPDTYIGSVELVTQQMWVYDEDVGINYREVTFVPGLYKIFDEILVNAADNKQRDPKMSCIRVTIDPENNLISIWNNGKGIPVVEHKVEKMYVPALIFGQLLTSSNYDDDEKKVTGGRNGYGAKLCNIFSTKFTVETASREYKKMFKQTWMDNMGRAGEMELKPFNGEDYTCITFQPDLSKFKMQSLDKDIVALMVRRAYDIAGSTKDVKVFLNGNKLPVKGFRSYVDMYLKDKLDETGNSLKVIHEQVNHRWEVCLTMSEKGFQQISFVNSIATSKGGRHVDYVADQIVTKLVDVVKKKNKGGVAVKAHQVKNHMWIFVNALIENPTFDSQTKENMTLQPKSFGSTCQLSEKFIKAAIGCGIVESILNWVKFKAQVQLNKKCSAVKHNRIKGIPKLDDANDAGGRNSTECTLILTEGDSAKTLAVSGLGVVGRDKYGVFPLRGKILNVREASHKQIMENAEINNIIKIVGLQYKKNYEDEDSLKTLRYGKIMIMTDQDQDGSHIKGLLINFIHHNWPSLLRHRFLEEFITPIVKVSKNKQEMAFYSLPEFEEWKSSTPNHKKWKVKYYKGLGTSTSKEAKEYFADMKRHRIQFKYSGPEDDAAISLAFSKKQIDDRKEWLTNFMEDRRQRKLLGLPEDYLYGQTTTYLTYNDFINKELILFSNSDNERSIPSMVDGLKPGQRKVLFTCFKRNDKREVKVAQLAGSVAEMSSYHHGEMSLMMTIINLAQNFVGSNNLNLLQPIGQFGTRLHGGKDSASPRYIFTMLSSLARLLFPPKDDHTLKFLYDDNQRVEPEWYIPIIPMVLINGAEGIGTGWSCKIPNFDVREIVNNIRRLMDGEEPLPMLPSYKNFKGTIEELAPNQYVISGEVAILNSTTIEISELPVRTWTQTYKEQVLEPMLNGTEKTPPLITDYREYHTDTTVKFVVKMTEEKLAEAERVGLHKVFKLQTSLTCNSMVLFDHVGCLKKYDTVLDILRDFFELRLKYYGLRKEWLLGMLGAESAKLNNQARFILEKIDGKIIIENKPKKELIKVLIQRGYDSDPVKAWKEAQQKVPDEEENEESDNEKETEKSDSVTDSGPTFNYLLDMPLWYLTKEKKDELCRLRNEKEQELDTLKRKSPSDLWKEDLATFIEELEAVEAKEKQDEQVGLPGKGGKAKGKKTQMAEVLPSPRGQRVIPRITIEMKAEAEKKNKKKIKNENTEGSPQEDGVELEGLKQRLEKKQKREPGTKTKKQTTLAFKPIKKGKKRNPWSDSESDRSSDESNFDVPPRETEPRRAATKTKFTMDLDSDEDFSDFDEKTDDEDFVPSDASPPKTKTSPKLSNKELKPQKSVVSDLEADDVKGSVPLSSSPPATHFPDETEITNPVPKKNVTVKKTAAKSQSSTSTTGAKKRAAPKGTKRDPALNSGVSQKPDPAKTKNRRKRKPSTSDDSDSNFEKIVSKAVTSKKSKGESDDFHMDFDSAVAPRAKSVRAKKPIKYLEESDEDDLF
Method in brief: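 Crithidia fasciculata kDNA (5 µg/mL) with 4 units human Topo II in 30 mM Tris–HCl pH 7.6, 60 mM NaCl, 8 mM MgCl2, 15 mM 2-mercaptoethanol, 3 mM ATP, 8% DMSO, 30 min at 37 °C. Proteinase K follows, then chloroform/isoamyl extraction and agarose gel with ethidium bromide. Decatenated plus linear DNA quantified densitometrically as % of total. Screened at 160 µM, IC50 from 1–160 µM curves.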

Row | IC50 [1] | Structure (SMILES) | IC50 (HeLa) | IC50 (SW480) | IC50 (SW-620) | IC50 (K562)
1 | 18 µM | CSc1nc2c(Nc3cc(N)cc(CO)c3)c3ccccc3nc2s1 | > 80 µM | > 80 µM | > 80 µM | > 80 µM
2 |  | CCN(CC)CCNc1nc2c(Nc3cccc(OC)c3)c3ccccc3nc2s1 | 19.2 µM | 11.5 µM | 20 µM | 23.5 µM
3 | 169 µM | CCN(CC)CCNc1nc2c(Nc3ccccc3)c3ccccc3nc2s1 | 16 µM | 37.7 µM | 21.6 µM | 16.8 µM
4 |  | CSc1nc2c(Nc3cccc(C#N)c3)c3cc(F)ccc3nc2s1 | > 80 µM | > 80 µM | > 80 µM | 55.4 µM
5 |  | CCN(CC)CCNc1nc2c(Nc3ccc(OC)cc3)c3ccccc3nc2s1 | 13.6 µM | 12 µM | 16.4 µM | 10.9 µM
6 |  | COc1cccc(Nc2c3cc(F)ccc3nc3sc(SC)nc23)c1 | 15.8 µM | 13.7 µM | 12.2 µM | 
7 |  | c1ccc(Nc2c3ccccc3nc3sc(N4CCOCC4)nc23)cc1 | > 80 µM | > 80 µM | > 80 µM | > 80 µM
8 | 29.6 µM | CSc1nc2c(Nc3cccc(NC(C)=O)c3)c3ccccc3nc2s1 | > 80 µM | > 80 µM | > 80 µM | > 80 µM
9 |  | CCN(CC)CCCNc1nc2c(Nc3ccc(Cl)cc3)c3ccccc3nc2s1 | 8.82 µM | 4.92 µM | 7.48 µM | 3.36 µM
10 |  | CSc1nc2c(Nc3ccc(C#N)cc3)c3cc(F)ccc3nc2s1 | > 80 µM | > 80 µM | > 80 µM | 
11 | 16.7 µM | CSc1nc2c(Nc3cccc(N)c3)c3ccccc3nc2s1 | > 80 µM | > 80 µM | > 80 µM | > 80 µM
12 |  | CSc1nc2c(Nc3cccc(/C(C)=N\O)c3)c3ccccc3nc2s1 | 34.2 µM | 37.3 µM | 39.4 µM | 32.8 µM
13 | 20.5 µM | CSc1nc2c(Nc3ccc(Cl)cc3)c3ccccc3nc2s1 | > 80 µM | > 80 µM | > 80 µM | 79.5 µM
14 | 40.9 µM | CCN(CC)CCCNc1nc2c(Nc3cccc(Cl)c3)c3ccccc3nc2s1 | 7.46 µM | 7.91 µM | 10.2 µM | 9.84 µM
15 |  | c1ccc(Nc2c3ccccc3nc3sc(N4CCCCC4)nc23)cc1 | > 80 µM | > 80 µM | > 80 µM | > 80 µM
16 |  | Clc1c2ccccc2nc2sc(N3CCOCC3)nc12 | > 80 µM | > 80 µM | > 80 µM | > 80 µM
17 |  | Clc1c2ccccc2nc2sc(N3CCCCC3)nc12 | > 80 µM | > 80 µM | > 80 µM | > 80 µM
18 |  | CCOC(=O)c1cccc(Nc2c3ccccc3nc3sc(SC)nc23)c1 | > 80 µM | > 80 µM | > 80 µM | > 80 µM

Row | IC50 [1] | Structure (SMILES) | IC50 (HeLa) | IC50 (SW480) | IC50 (SW-620) | IC50 (K562)
19 |  | CCN(CC)CCCNc1nc2c(Nc3ccccc3)c3ccccc3nc2s1 | 6.27 µM | 6.9 µM | 16.6 µM | 7.52 µM
20 |  | CCN(CC)CCCNc1nc2c(Nc3ccc(C#N)cc3)c3ccccc3nc2s1 | 24.2 µM | 22.7 µM | 29.2 µM | 12.9 µM
21 |  | CN1CCN(c2nc3c(Cl)c4ccccc4nc3s2)CC1 | > 80 µM | > 80 µM | > 80 µM | > 80 µM
22 |  | CCN(CC)CCNc1nc2c(Nc3cccc(Cl)c3)c3ccccc3nc2s1 | 9.12 µM | 14.3 µM | 17.8 µM | 12.2 µM
23 |  | CCN(CC)CCNc1nc2c(Nc3cccc(C#N)c3)c3ccccc3nc2s1 | 13.3 µM | 13.1 µM | 14.6 µM | 12.5 µM
24 | 9.94 µM | COc1cc(NS(C)(=O)=O)ccc1Nc1c2ccccc2nc2ccccc12 [AMSACRINE] | 9.5 µM | 27.7 µM | 16.7 µM | 19.9 µM
25 |  | CCN(CC)CCCNc1nc2c(Nc3cccc(C#N)c3)c3ccccc3nc2s1 | 19.2 µM | 11.5 µM | 19.7 µM | 12.9 µM
26 | 64.3 µM | CSc1nc2c(Nc3cccc(O)c3)c3ccccc3nc2s1 | > 80 µM | > 80 µM | > 80 µM | > 80 µM
27 |  | CN1CCN(c2nc3c(Nc4ccccc4)c4ccccc4nc3s2)CC1 | 60.7 µM | 41.8 µM | > 80 µM | 73 µM
28 |  | CSc1nc2c(Nc3ccccc3)c3ccccc3nc2s1 | > 80 µM | > 80 µM | > 80 µM | > 80 µM
29 | 12.3 µM | CNc1cccc(Nc2c3ccccc3nc3sc(SC)nc23)c1 | 46.2 µM | > 80 µM | > 80 µM | 46.9 µM
30 |  | CCN(CC)CCNc1nc2c(Nc3ccc(Cl)cc3)c3ccccc3nc2s1 | 10.2 µM | 12.6 µM | 12.2 µM | 7.26 µM
31 | 21.2 µM | CSc1nc2c(Nc3cccc(Cl)c3)c3ccccc3nc2s1 | 69.4 µM | > 80 µM | > 80 µM | 80.3 µM
32 |  | CSc1nc2c(Nc3ccccc3)c3cc(F)ccc3nc2s1 | > 80 µM | > 80 µM | > 80 µM | > 80 µM
33 |  | COc1ccc(Nc2c3cc(F)ccc3nc3sc(SC)nc23)cc1 | > 80 µM | > 80 µM | > 80 µM | 54.9 µM
34 |  | CSc1nc2c(Nc3cccc(C(C)=O)c3)c3ccccc3nc2s1 | > 80 µM | > 80 µM | > 80 µM | > 80 µM
35 |  | CCN(CC)CCNc1nc2c(Nc3ccc(C#N)cc3)c3ccccc3nc2s1 | 15.2 µM | 14.2 µM | 16.5 µM | 8.36 µM
36 | 15.4 µM | CSc1nc2c(Nc3cccc(C(F)(F)F)c3)c3ccccc3nc2s1 | 43.3 µM | 65.1 µM | 62.3 µM | 67.1 µM
